# Test results reported in PMC2649974 (Proteins, 2009).
# What was measured:
# human PMK [1] = biological target: T1, human PMK (Homo sapiens, UniProt Q15126); type: binding; details: for Kd: read-out: Kd in all complexes, binary and ternary complexes, NMR, pH 6.5, 25 °C
# T1 sequence (Q15126 1-192): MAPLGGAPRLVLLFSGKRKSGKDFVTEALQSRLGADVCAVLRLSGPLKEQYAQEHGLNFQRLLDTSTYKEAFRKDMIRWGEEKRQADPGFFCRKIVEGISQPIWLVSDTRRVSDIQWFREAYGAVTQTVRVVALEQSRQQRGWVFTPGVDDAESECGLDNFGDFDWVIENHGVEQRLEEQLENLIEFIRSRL
# Method in brief: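 Uniformly 15N-labelled His6-tagged human PMK from E. coli BL21(DE3) Rosetta, Ni-purified. Held at 400-600 μM in 20 mM KH2PO4, 5 mM DTT, 10% D2O, 0.02% NaN3, pH 6.5, 25 °C. Mg-ADP (1:1 MgCl2) or M5P added in 100 μM steps to saturation, in either order. Fast-exchange 1H/15N shifts (15N scaled by 6.51) were fitted to a quadratic with total protein and ligand.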
# human PMK [2] = biological target: T1, human PMK; details: previously reported Km values; cited from earlier work
Kd (human PMK [1]) [µM],"binding to PMK (in words) (human PMK [1]; compared to ATP or ADP, HSQC titration onto Apo-PMK)",SMILES,Km (human PMK [2]) [µM]
6 to 60,,"Nc1ncnc2c1ncn2[C@@H]1O[C@H](COP(=O)(O)OP(=O)(O)O)[C@@H](O)[C@H]1O [Mg-ADP, ADP]",47 ± 5
,binds only weakly,Nc1ncnc2c1ncn2[C@@H]1O[C@H](COP(=O)(O)OP(=O)(O)NP(=O)(O)O)[C@@H](O)[C@H]1O [AMP-PNP],
6 to 60,,"C[C@@](O)(CCOP(=O)(O)O)CC(=O)O [M5P, mevalonate 5-phosphate]",34 ± 3
